Reference: ChEMBL document CHEMBL2093137, “WHO-TDR NTD Screening”
In brackets after ≈: the same amount, converted by molar mass.

How the values were obtained:
[1] = tested on: Brugia malayi; experiment: (§1) WHO-TDR: Lymphatic Filariasis; format: functional; set-up: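 tested at 10 µM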
Method in brief: (§2)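 In a whole-organism assay, Brugia malayi microfilariae were screened against a diverse Life Chemicals library that had been filtered for drug-likeness and reactive groups. That library comprised 10,000 compounds. Activity is expressed as percent inhibition and as IC50.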

[2] = tested on: Brugia malayi; experiment: as §1; format: functional, organism-based; method in brief: as §2
[3] = tested on: Plasmodium falciparum K1; experiment: WHO-TDR: Malaria; format: functional, organism-based, Homo sapiens; details: Erythrocyte
Method in brief: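 This whole-organism screen covered 10,000 drug-likeness-filtered and reactive-group-filtered compounds from Life Chemicals. The target was the Plasmodium falciparum K1 strain in human red blood cells, and the readout was antiplasmodial IC50.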

[4] = WHO-TDR: Cytotoxicity; format: toxicity, cell-based; details: human, MRC5 cells
[5] = tested on: Trypanosoma brucei brucei; experiment: WHO-TDR: Human African Trypanosomiasis (HAT); format: functional, organism-based; details: Squib-427
Method in brief: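 Screening used a 10,000-compound diverse library supplied by Life Chemicals and filtered for drug-likeness and reactive groups. Whole bloodstream-form parasites of Trypanosoma brucei Squib 427 strain were assayed according to previously published standard procedures, with reference drugs as positive controls. The reported measure is IC50, reflecting antiparasitic potency.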

[6] = tested on: Leishmania infantum; experiment: WHO-TDR: Leishmaniasis; format: functional, organism-based, Mus musculus; details: Macrophage
Method in brief: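 The screened collection came from Life Chemicals: 10,000 diverse compounds selected after filtering for drug-likeness and reactive groups. Each was tested in a whole-organism assay against Leishmania infantum MHOM/MA(BE)/67 amastigotes inside murine peritoneal macrophages, using previously published standard procedures and a reference drug as positive control. Results are IC50 values for antiparasitic potency.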

[7] = tested on: Brugia malayi; experiment: as §1; format: functional; set-up: concentration or dose not given beside the values; method in brief: as §2; remark: listed apart in the source
[8] = tested on: Trypanosoma cruzi; experiment: WHO-TDR: Chagas disease; format: functional, organism-based, Homo sapiens; details: MRC5
Method in brief: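 Intracellular amastigotes of the Trypanosoma cruzi Tulahuen CL2 beta-galactosidase strain, grown in MRC-5SV2 human lung fibroblast host cells, were tested in a whole-organism screen. The compounds came from a 10,000-member diverse Life Chemicals library that had been filtered for drug-likeness and reactive groups. Previously published standard procedures were followed, with a reference drug as positive control, and potency is reported as IC50.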

[9] = tested on: Schistosoma mansoni; experiment: (§3) WHO-TDR: Schistosomiasis; format: functional; set-up: concentration or dose not given beside the values
Method in brief: (§4)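 In this whole-organism assay, larval and/or adult worms of Schistosoma mansoni (Puerto Rican strain) were exposed to compounds from a diverse Life Chemicals library of 10,000 members. A reference drug served as positive control. Activity is stated as percent inhibition and IC50.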

[10] = tested on: Onchocerca lienalis; experiment: (§5) WHO-TDR: Onchocerciasis; format: functional; set-up: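 at 12.5 µM on microfilariae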
Method in brief: (§6)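 Microfilariae of Onchocerca ochengi or Onchocerca lienalis, animal pathogens standing in for the human parasite, were exposed to compounds in a whole-organism screen. The compounds came from a 10,000-compound diverse Life Chemicals library filtered for drug-likeness and reactive groups. Results are expressed as percent inhibition and IC50.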

[11] = tested on: Schistosoma mansoni; experiment: as §3; format: functional, organism-based; method in brief: as §4
[12] = tested on: Onchocerca ochengi; experiment: as §5; format: functional; set-up: concentration or dose not given beside the values; method in brief: as §6;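 note: at 12.5 µM on microfilariae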

| SMILES | IC50 [2] [µM] | IC50 [3] [µg/mL] | IC50 [5] [µg/mL] | IC50 [6] [µg/mL] | IC50 [11] [µg/mL] | % Inhibition [1] [%] | IC50 [4] [µg/mL] | % Inhibition [7] [%] | IC50 [8] [µg/mL] | % Inhibition [9] [%] | % Inhibition [10] [%] | % Inhibition [12] [%] |
| --- | --- | --- | --- | --- | --- | --- | --- | --- | --- | --- | --- | --- |
| O=C(CCS(=O)(=O)c1ccccc1)N(CCCN1CCOCC1)c1nc2ccccc2s1 | 6.05 | > 15.3 | 4.9 (≈ 10.3 µM) | 5.81 (≈ 12.3 µM) | – | 100 | 2.88 (≈ 6.09 µM) | 60 | 8.52 (≈ 18 µM) | 0 | 9.31 | – |
| O=C(O)CCC(=O)Nc1ccc(Br)cc1 | 6.6 | > 8.16 | > 8.16 | > 8.16 | – | 100 | > 8.16 | 0 | > 8.16 | 0 | 0 | – |
| COc1ccc(C(=O)Nc2nnc(SCC(=O)Nc3cc(C(F)(F)F)ccc3Cl)s2)cc1OC | 5.95 | > 16 | > 16 | > 16 | – | 100 | > 16 | 0 | > 16 | 0 | 26.67 | – |
| O=C(CSc1nnc(NC(=O)C23CC4CC(CC(C4)C2)C3)s1)Nc1nccs1 | 6.3 | > 13.1 | > 13.1 | 4.23 (≈ 9.71 µM) | – | 100 | > 13.1 | 33.33 | > 13.1 | 0 | 33.34 | – |
| O=C(Nc1nccs1)c1ccc2c(c1)CCCC2 | 5.19 | > 7.75 | > 7.75 | > 7.75 | – | 100 | > 7.75 | 25 | > 7.75 | 0 | 0 | – |
| COC(=O)c1ccc(COc2cccc3c2CCN(Cc2ccc(Cl)cc2)C3=O)o1 | 4.61 | 4.84 (≈ 11.4 µM) | 0.772 (≈ 1.81 µM) | > 12.8 | – | 100 | > 12.8 | 12.5 | 3.19 (≈ 7.49 µM) | 0 | 20 | – |
| CCOC(=O)c1ccc(NC(=O)CSc2c(C)[nH]c3ccccc23)cc1 | 6.05 | > 11.1 | 3.67 (≈ 9.95 µM) | > 11.1 | – | 100 | > 11.1 | 0 | 3.49 (≈ 9.49 µM) | 0 | 46.7 | – |
| COc1ccccc1C(=O)NCCSc1c(-c2ccccc2)[nH]c2ccccc12 | 4.61 | 5.19 (≈ 12.9 µM) | 4.03 (≈ 10 µM) | > 12.1 | – | 100 | > 12.1 | 25 | 2.91 (≈ 7.24 µM) | 0 | 0 | – |
| O=C(Nc1nc2c(s1)CSc1ccccc1-2)C1CCCN1S(=O)(=O)c1cccs1 (centres undefined) | 5.19 | 3.71 (≈ 8 µM) | 0.45 (≈ 0.971 µM) | 4.5 (≈ 9.71 µM) | – | 100 | 1.88 (≈ 4.06 µM) | 0 | 0.5 (≈ 1.08 µM) | 100 | 93 | – |
| CCOC(=O)c1oc2ccccc2c1NC(=O)c1cc(C)no1 | – | > 9.43 | > 9.43 | > 9.43 | 2.21 (≈ 7.03 µM) | 20 | > 9.43 | – | > 9.43 | 100 | – | 0 |
| CCn1ccc(C(=O)Nc2nc(-c3cc(Cl)ccc3Cl)cs2)n1 | 5.18 | > 11 | 3.52 (≈ 9.6 µM) | > 11 | – | 100 | > 11 | 0 | > 11 | 50 | – | 50 |
| Cc1nn(-c2ccccc2)c2[nH]cc(C(=O)Nc3ccc(F)c(Cl)c3)c(=O)c12 | 5.95 | > 11.9 | 4.14 (≈ 10.4 µM) | 2.34 (≈ 5.9 µM) | – | 100 | 1 (≈ 2.53 µM) | 33.33 | 1.96 (≈ 4.93 µM) | 62.5 | -1 | – |

Continued, in another order:

| IC50 [2] [µM] | IC50 [3] [µg/mL] | IC50 [5] [µg/mL] | IC50 [6] [µg/mL] | IC50 [11] [µg/mL] | SMILES | % Inhibition [1] [%] | IC50 [4] [µg/mL] | % Inhibition [7] [%] | IC50 [8] [µg/mL] | % Inhibition [9] [%] | % Inhibition [10] [%] | % Inhibition [12] [%] |
| --- | --- | --- | --- | --- | --- | --- | --- | --- | --- | --- | --- | --- |
| 1.49 | > 13.2 | > 13.2 | 4.26 (≈ 9.71 µM) | – | O=C(COc1ccc(Cl)cc1Cl)Nc1nnc(C23CC4CC(CC(C4)C2)C3)s1 | 100 | > 13.2 | 0 | > 13.2 | 0 | 0 | – |
| 3.58 | > 13.3 | > 13.3 | > 13.3 | – | O=C(CSc1nnc(NC(=O)C2CCCCC2)s1)Nc1ccccc1C(F)(F)F | 100 | > 13.3 | 0 | > 13.3 | 0 | 0 | – |
| 1.77 | > 13.1 | > 13.1 | > 13.1 | – | COc1cccc(C(=O)Nc2nnc(SCc3ccc(Br)cc3)s2)c1 | 100 | > 13.1 | 33.33 | > 13.1 | 0 | 0 | – |
| 1.91 | 9.24 (≈ 27.5 µM) | > 10.1 | > 10.1 | – | O=C(Nc1nc(-c2ccccn2)cs1)c1ccc2c(c1)CCCC2 | 100 | > 10.1 | 50 | > 10.1 | 12.5 | 60 | – |
| 2.02 | 1.52 (≈ 4.49 µM) | 2.36 (≈ 6.99 µM) | 3.21 (≈ 9.49 µM) | – | O=C(Nc1nc(-c2ccccn2)cs1)c1ccc2ncsc2c1 | 100 | 3.63 (≈ 10.7 µM) | 40 | 0.345 (≈ 1.02 µM) | 0 | 66.7 | – |
| 3.54 | 5.59 (≈ 10.3 µM) | 3.82 (≈ 7.01 µM) | 5.29 (≈ 9.71 µM) | – | CCN1CCc2c(sc(NC(=O)c3ccc(S(=O)(=O)N4CC5(C)CC4CC(C)(C)C5)cc3)c2C(N)=O)C1 (centres undefined) | 100 | 3.41 (≈ 6.26 µM) | 0 | 3.2 (≈ 5.88 µM) | 0 | 6.7 | – |
| 3.22 | 10.6 (≈ 21.1 µM) | > 15.1 | 4.88 (≈ 9.71 µM) | – | COc1ccc(-c2nnc(NC(=O)c3ccc(S(=O)(=O)N4CC(C)OC(C)C4)cc3)o2)c(OC)c1 (centres undefined) | 100 | > 15.1 | 25 | 4.91 (≈ 9.78 µM) | 0 | 66.7 | – |
| 4.37 | > 16.3 | > 17.4 | 5.29 (≈ 9.71 µM) | – | CCOC(=O)c1c(NC(=O)CSc2nc3c([nH]c4ccccc43)c(=O)n2-c2ccccc2)sc2c1CCC2 | 100 | > 16.3 | 25 | > 16.3 | 0 | 0 | – |
| 4.49 | > 12.8 | > 13.6 | > 12.8 | – | Cc1[nH]c2ccccc2c1SCCNC(=O)c1c(-c2ccccc2Cl)noc1C | 100 | > 12.8 | 25 | > 12.8 | 0 | 20 | – |
| 4.31 | > 11 | > 11.7 | > 11 | – | CCCCc1ccc(NC(=O)CSc2nccn2-c2ccccc2)cc1 | 100 | > 11 | 25 | 3.22 (≈ 8.81 µM) | 0 | 0 | – |
| 3.94 | > 12.1 | > 12.9 | > 12.1 | – | COc1ccc(Cl)cc1NC(=O)CSc1nccn1-c1cccc(C)c1C | 100 | > 12.1 | 25 | 2.76 (≈ 6.86 µM) | 0 | 46.67 | – |
| 3.97 | > 14.9 | 2.24 (≈ 4.49 µM) | > 14.9 | – | CN(Cc1ccco1)S(=O)(=O)c1ccc(C(=O)Nc2nc3c(s2)CSc2ccccc2-3)cc1 | 100 | > 14.9 | 40 | 3.86 (≈ 7.76 µM) | 91.7 | 0 | – |
| 3.54 | > 13.5 | > 13.5 | 4.37 (≈ 9.71 µM) | – | O=C(CCCSc1ccc(F)cc1)N1CCN(c2nc3ccc(Cl)cc3s2)CC1 | 100 | > 13.5 | 40 | > 13.5 | 0 | 12.34 | – |
